Calls of active or inactive are those of the source. The calls are words filed in the database; no cut-off is given here.
Columns and labels:
293T/ACE2 [1] = test: Inhibition of recombinant SARS-Cov-2 Spike protein subunit S1 binding to human 293T/ACE2 cells preincubated for 1 hr by Western blot analysis; format: cell-based; settings: Severe acute respiratory syndrome coronavirus 2
How it was run: (§1)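 Recombinant S1 protein was preincubated with peptides for 1 h at 37 °C, then added to A549 or 293T-ACE2⁺ cells for 1 h. Cells were washed, lysed in RIPA with PMSF and phosphatase inhibitor, and equal protein was run on SDS-PAGE. Blots on PVDF were probed with anti-S1 rabbit pAb, with ACTB as loading reference, and detected by chemiluminescence.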

293T/ACE2 [2] = test: Inhibition of Spike protein subunit S in SARS-CoV-2 pseudovirus assessed as inhibition of infection in human 293T/ACE2 cells by measuring decrease in luciferase activity at 0.000001 to 100 uM pretreated for 1 hr; format: cell-based; settings: Severe acute respiratory syndrome coronavirus 2, dose lower 1e-06 µM, dose upper 100.0 µM
How it was run: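 The pseudovirus was HIV-1-based, bought ready-made, and carried S protein with luciferase and GFP reporters. It was pre-mixed with serially diluted peptides (1 pM–100 μM) for 1 h at 37 °C, then added to 293T-ACE2⁺ cells for 1 h. Medium was then replaced, followed by 47 h further culture. Infection rate was derived from luciferase activity.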

293T/ACE2 [3] = test: Inhibition of Spike protein subunit S in SARS-CoV-2 pseudovirus assessed as inhibition of infection in human 293T/ACE2 cells by measuring decrease in fluorescence intensity at 0.000001 to 100 uM pretreated for 1 hr; format: cell-based; settings: Severe acute respiratory syndrome coronavirus 2, dose lower 1e-06 µM, dose upper 100.0 µM
How it was run: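 A bought-in HIV-1-based S-pseudotyped reporter virus expressing GFP was preincubated with serially diluted peptides for 1 h at 37 °C. It was then applied to 293T-ACE2⁺ cells for 1 h and replaced with fresh medium, followed by 47 h more culture. Cellular GFP fluorescence intensity was observed.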

A549 [4] = test: Inhibition of recombinant SARS-Cov-2 Spike protein subunit S1 binding to human A549 cells preincubated for 1 hr by Western blot analysis; format: cell-based; settings: Severe acute respiratory syndrome coronavirus 2; how it was run: as §1
[5] = Binding affinity to the recombinant SARS-Cov-2 Spike protein subunit S1 by QCM-D measurement; set-up: species or system Severe acute respiratory syndrome coronavirus 2
How it was run: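 Peptides were thiolated and coated onto 5 MHz gold QCM-D sensors for 30 min at room temperature. Recombinant S1 protein then flowed over as mobile phase at 300 μL/min, 37 °C, in PBS. Kd came from nonlinear regression of saturated binding mass (Δm) against […] (nM).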

293T/ACE2 [6] = test: Cytotoxicity against human 293T/ACE2 cells assessed as cell viability at 0.001 to 100 uM measured after 48 hrs using CCK-8 assay; format: functional, cell-based; settings: dose 0.001-100 µM
How it was run: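 293T-ACE2⁺ cells were grown in high-glucose DMEM with 10% FBS and 500 μg/mL hygromycin. They were exposed to peptides at 1 nM–100 μM (tenfold steps) for 48 h, with medium alone as control. After a PBS wash, CCK-8 was added and incubated at 37 °C. OD was read at 450/630 nm and normalised to control, n = 3.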

A549 [7] = test: Cytotoxicity against human A549 cells assessed as cell viability at 0.001 to 100 uM measured after 48 hrs using CCK-8 assay; format: cell-based; settings: a549, 48 h, dose 0.001-100 µM
How it was run: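 A549 cells were grown in McCoy-5A with 10% FBS. They were exposed to peptides at 1 nM–100 μM (tenfold steps) for 48 h, with medium alone as control. After a PBS wash, CCK-8 was added and incubated at 37 °C. OD was read at 450/630 nm and normalised to control, n = 3.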

| Substance | inhibition (293T/ACE2 [1]) | inhibition (293T/ACE2 [2]) | inhibition (293T/ACE2 [3]) | inhibition (A549 [4]) | Kd [5] | Activity (293T/ACE2 [6]) | Activity (A549 [7]) |
| --- | --- | --- | --- | --- | --- | --- | --- |
| H-GDRIARTTRAVDRPQTLRR-OH | Active | Active | Active | Active | 0.0769 µM | Not toxic | Non-Toxic |
| H-GDLFDDSNLDPFRDRISTRR-OH | Active | Active | Active | Active | 0.0375 µM | Not toxic | Non-Toxic |
| H-GDGVYYPRDVFDSSVLDSTQR-OH | Active | Active | Active | Active | 0.0056 µM | Not toxic | Non-Toxic |

Source: ChEMBL document CHEMBL5029161, “Synthetic Neutralizing Peptides Inhibit the Host Cell Binding of Spike Protein and Block Infection of SARS-CoV-2” (J Med Chem, 2021)
